Experiment [1] concerns Mus musculus. Put plainly: Suppression of plasma prolactin level in C57BL/6J mouse assessed as prolactin level at 20 nmol administered intranasally by ELISA (reference value: 0.45 +/-0.14 ng/ml). Type of experiment: functional. To be noted: route nas. A general note: In an ELISA, binding on a coated surface is turned into a signal by an enzyme label.
For experiment [2], the system named is Mus musculus. The experiment can be described thus: Induction of stress related behaviour in ddY mouse assessed as increase in cumulative grooming time at 200 nmol administered intranasally and measured after 45 mins by open field test. Type of experiment: functional. The note with it: route nas. An outline of the steps:
(§1)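 Open field (40 × 40 × 50 cm) with video tracking at 45 min and 24 h after i.n. dosing (200 nmol); total distance, cumulative grooming time, and inner ratio (% time in central 20 × 20 cm zone) scored. N = 8, mean ± SD; two-way repeated measures ANOVA, Tukey–Kramer.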

Experiment [3] deals with Mus musculus. Put plainly: Induction of anxiety-like behaviour in ddY mouse assessed as decrease in inner ratio at 200 nmol administered intranasally and measured after 45 mins by open field test. In kind it is functional. To be noted: route nas. Summed up: as §1
Experiment [4] deals with Mus musculus. Put plainly: Suppression of appetite in ddY mouse assessed as decrease in food consumption at 200 nmol administered intranasally as single dose on day 0 and measured on day 1. Type of experiment: functional, organism-based. The note with it: route nas, time 1.0 day. An outline of the steps: (§2)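 Single i.n. dose (200 nmol) or saline vehicle given on day 0; mice housed individually, with body weight, food and water consumed recorded daily. N = 8 per group, mean ± SD; two-way repeated measures ANOVA followed by Tukey–Kramer test.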

The test system of experiment [5] is Mus musculus. Put plainly: Suppression of restrain stress-induced plasma prolactin level in C57BL/6J mouse at 200 nmol administered intranasally followed by exposure to restraint stress for 40 mins by ELISA. In kind it is functional, organism-based. To be noted: route nas.
The test system of experiment [6] is Mus musculus. Put plainly: Effect on total distance travelled in ddY mouse at 200 nmol administered intranasally and measured after 3 hrs by open field test. Type of experiment: functional. To be noted: route nas.
Experiment [7] deals with Mus musculus. The experiment can be described thus: Induction of anxiety-like behaviour in ddY mouse assessed as decrease in inner ratio at 200 nmol administered intranasally and measured after 24 hrs by open field test. The note with it: route nas. In kind it is functional. An outline of the steps:
as §1

The subject of experiment [8] is Mus musculus. The experiment can be described thus: Suppression of appetite in ddY mouse assessed as decrease in daily food intake at 200 nmol administered intranasally on day 0 to 2 and measured on days 1 to 3. Type of experiment: functional, organism-based. The note with it: route nas, time 3.0 day. An outline of the steps: (§3)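 Daily i.n. dosing (200 nmol) or saline vehicle on days 0–2 in individually housed mice; body weight (relative to day 0), daily food intake and water intake recorded daily. N = 8, mean ± SD; two-way repeated measures ANOVA with Tukey–Kramer test.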

Experiment [9] concerns Mus musculus. The experiment can be described thus: Increase in water intake in ddY mouse at 200 nmol administered intranasally on days 0 to 2 and measured on days 4 to 5. In kind it is functional. To be noted: route nas, time 4-5 day. An outline of the steps: as §3
In experiment [10] the test system is Mus musculus. The experiment can be described thus: Effect on water intake in ddY mouse at 200 nmol administered intranasally as single dose on day 0 and measured for 3 days. In kind it is functional. The note with it: route nas, time 3.0 day. Summed up:
as §2

Experiment [11] concerns Mus musculus. The experiment can be described thus: Induction of anxiety-like behaviour in ddY mouse assessed as decrease in inner ratio at 200 nmol administered intranasally and measured after 3 hrs by open field test. In kind it is functional. The note with it: route nas.
For experiment [12], the system named is Mus musculus. Put plainly: Induction of stress related behaviour in ddY mouse assessed as increase in cumulative grooming time at 200 nmol administered intranasally and measured after 3 hrs by open field test. Type of experiment: functional. To be noted: route nas.
Experiment [13] has as its system Mus musculus. Put plainly: Suppression of restrain stress-induced plasma prolactin level in C57BL/6J mouse at 20 nmol administered intranasally and 50 mins later exposure to restraint stress for 40 mins by ELISA. Type of experiment: functional, organism-based. To be noted: route nas, time 90.0 min.
Experiment [14] deals with Mus musculus. Put plainly: Suppression of restrain stress-induced plasma prolactin level in C57BL/6J mouse assessed as prolactin level at 20 nmol administered intranasally followed by exposure to restraint stress for 40 mins by ELISA (reference value: 2.04 +/-0.95 ng/ml). In kind it is functional. The note with it: route nas.
Experiment [15] relates to Mus musculus. Put plainly: Suppression of appetite in ddY mouse assessed as decrease in body weight gain at 200 nmol administered intranasally as single dose on day 0. Type of experiment: functional, organism-based. The note with it: route nas. Summed up:
as §2

In experiment [16] the test system is Mus musculus. The experiment can be described thus: Effect on total distance travelled in ddY mouse at 200 nmol administered intranasally and measured after 45 mins by open field test. In kind it is functional. The note with it: route nas. Summed up: as §1
The test system of experiment [17] is Mus musculus. The experiment can be described thus: Induction of stress related behaviour in ddY mouse assessed as increase in cumulative grooming time at 200 nmol administered intranasally and measured after 24 hrs by open field test. Type of experiment: functional. To be noted: route nas. Summed up:
as §1

Experiment [18] relates to Mus musculus. Put plainly: Suppression of appetite in ddY mouse assessed as body weight at 200 nmol administered intranasally on days 0 to 2 and measured for 3 days relative to day 0. In kind it is functional. The note with it: route nas, time 3 day. An outline of the steps: as §3

Each structure is given as a SMILES string. Active and inactive are the calls of the source. No cut-off for these calls is given here. Non-standard residues stand in square brackets, D forms with d. Residues, ends and D or L forms follow the SMILES beside them. *: point of attachment. Propanoyl(3-cHex) = O=C(CCC1CCCCC1)*; Dab = NCC[C@H](N)C(=O)O

The values that follow come from ChEMBL document CHEMBL5344459, “Suppressive Effects of Neuromedin U Receptor 2-Selective Peptide Agonists on Appetite and Prolactin Secretion in Mice” (2024).

Consider `CC(C)C[C@H](NC(=O)CCC1CCCCC1)C(=O)N[C@@H](CC(C)C)C(=O)N[C@@H](CCN)C(=O)N1CCC[C@H]1C(=O)N[C@@H](CCCNC(=N)N)C(=O)N[C@@H](CC(N)=O)C(N)=O` ({Propanoyl(3-cHex)}-LL[Dab]PRN-NH2), for which the Activity in experiment [1] is under 0.15 ng/mL; in [14] it was 0.49 ng/mL; in experiment [18] it was under 100%. Also, the outcome in experiment [2], in experiment [3] and in experiment [9] was Active. Further, the inhibition result in experiment [4], in experiment [5], in experiment [8] and in experiment [15] was “Active” each time. Also, the result in experiment [6], in [7], in experiment [10], in experiment [11], in experiment [12] and in experiment [16] was inactive. The result in experiment [17] was inactive. The inhibition result in experiment [13] was “inactive”.
